In the library only some 2.9% were active in any assay of this set; here they are far more common.
CRFR2-BP ag – agonists of human CRF-binding protein/CRF-R2 receptor complex; HEK293 CRF-R2/CRF-BP, calcium dye fluorescence (FLIPR); percent of saturating CRF peptide response; hit rate 0.46% among 350,000; activation, % at 13.2 µM;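 active means activation of at least 50%, plus an integration ratio under a set limit after plate pattern correction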
Tn7 DDE FP – DD(E)-Tn7 binding inhibition, primary FP screen; P02675; FP displacement of FITC-Tn7 peptide from fibrin DD(E); 0% = median of compound wells per plate; inhibition, % at 8.3 µM; hit rate 0.13% among 370,000; AID 720508;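 active means inhibition above the mean of compounds falling within the control limits plus 3 SD of them, cut at about 14% in these data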
Target sequence (P02675 whole entry, looked up): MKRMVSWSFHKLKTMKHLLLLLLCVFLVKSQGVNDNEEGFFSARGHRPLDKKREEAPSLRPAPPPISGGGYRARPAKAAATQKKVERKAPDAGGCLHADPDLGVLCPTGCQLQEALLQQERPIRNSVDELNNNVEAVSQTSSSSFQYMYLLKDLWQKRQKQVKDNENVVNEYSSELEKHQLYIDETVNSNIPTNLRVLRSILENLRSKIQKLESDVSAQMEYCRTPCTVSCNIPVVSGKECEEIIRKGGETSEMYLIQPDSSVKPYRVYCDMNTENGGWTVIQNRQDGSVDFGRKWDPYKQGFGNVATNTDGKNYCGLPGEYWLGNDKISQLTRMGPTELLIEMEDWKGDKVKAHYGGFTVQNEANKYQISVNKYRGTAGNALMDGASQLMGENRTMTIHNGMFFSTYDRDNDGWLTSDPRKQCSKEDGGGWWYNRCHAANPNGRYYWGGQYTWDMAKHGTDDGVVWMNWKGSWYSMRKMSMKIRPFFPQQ
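assay system = human clot-derived fibrin DD(E) complex | quantity = Fibrin-DD(E) at 2 µM final | timing = 10 min preincubation, 3 h with tracer, room temperature | signal = fluorescence polarization | measure = percent inhibition | benchmarks = high control wells with 10 µM unlabelled Aha-Tn7 peptide (full inhibition) | replicates = singlicate testing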
CendR NRP1 mod – modulators of CendR peptide binding to human neuropilin-1. FAM-RPARPAR peptide binding to NRP-1, fluorescence polarization. hit rate 0.85% among 360,000. inhibition, % at 25 µM;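 active means inhibition or corrected inhibition above about 18%, plus a signal ratio from 0.5 to 1.5, limit read from the data, passing the limit was not always enough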
Tn6 DDE FP – inhibitors of Tn6 peptide binding to human fibrin DD(E). hit rate 0.21% among 370,000. inhibition, % at 8.3 µM. Fibrin DD(E) TRITC-Tn6 fluorescence polarization displacement. P02675;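 active means inhibition above a per-campaign cutoff: mean of compounds within control limits plus 3 SD, cut at about 15% in these data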
KLK7 zymogen act – activates the human kallikrein-7 zymogen; P49862; purified proKLK7, EDANS-DABCYL substrate fluorescence; 100% is mature enzyme control, 0% vehicle; activation, % at 7 µM; hit rate 0.9% among 370,000;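 active means activation above the mean of all tested compounds plus 3 SD, computed per campaign excluding outliers beyond control limits, cut at about 13% in these data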
Target sequence (P49862 whole entry, looked up): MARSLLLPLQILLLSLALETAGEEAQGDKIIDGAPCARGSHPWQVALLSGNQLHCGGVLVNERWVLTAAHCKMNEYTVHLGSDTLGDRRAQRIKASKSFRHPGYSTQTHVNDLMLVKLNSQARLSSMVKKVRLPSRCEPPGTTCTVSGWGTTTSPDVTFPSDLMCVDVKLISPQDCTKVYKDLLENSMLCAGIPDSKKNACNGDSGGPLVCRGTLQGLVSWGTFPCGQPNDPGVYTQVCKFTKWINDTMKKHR
CRFBP-R2 block – antagonists of CRF-binding protein/CRF-R2 receptor complex; HEK293 CRF-R2/CRF-BP, CRF-induced calcium fluorescence; inhibition, % at 11.8 µM; hit rate 0.59% among 350,000; AID 588475;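 active means inhibition of the ligand-induced calcium signal above about 50% at the single tested concentration, limit read from the data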
Of the large screens only hits and unclear results are named; the others gave an inactive call.

COC(=O)C1=C(C)N(Cc2ccc(C(F)(F)F)cc2)C(=NCc2ccc(C(F)(F)F)cc2)NC1c1ccccc1C(F)(F)F (stereo not drawn)	none (no result: CRFR2-BP ag, CendR NRP1 mod, CRFBP-R2 block)
C=CCN=C1NC(c2ccccc2C(F)(F)F)C(C(=O)OC)=C(C)N1Cc1ccc(C(F)(F)F)cc1 (stereo not drawn)	none (no result: CRFR2-BP ag, CendR NRP1 mod, CRFBP-R2 block)
CN1\C(=C/C=C/C=C/C=[N+](C)C)C(C)(C)c2ccccc21	Tn6 DDE FP 30.7
O=C(CSc1nnc(CNC(=O)c2ccco2)o1)Nc1cccc(F)c1	CendR NRP1 mod 19
COc1ccc(/C=c2\s/c(=C(/C#N)C(=O)NCc3ccco3)n(-c3ccccc3)c2=O)cc1	none
COc1ccc(N=Cc2c(O)n(-c3cccc(C)n3)c(=O)c3ccccc23)c(OC)c1	CRFR2-BP ag 72
Cc1ccc(Cn2nnc3c2-c2ccccc2S(=O)(=O)N(C)C3)cc1	none (no result: CRFR2-BP ag, CendR NRP1 mod, CRFBP-R2 block)
CC(=O)NS(=O)(=O)c1ccc(N=NN2CCOCC2)cc1	CendR NRP1 mod 27
CCN(CC)c1ccc(/C=C(\C#N)C(N)=O)cc1	none
Cc1nn(-c2ccccc2)c2sc(C(=O)NCC3CCCO3)cc12 (stereo not drawn)	none (no result: CRFR2-BP ag, CendR NRP1 mod, CRFBP-R2 block)
O=C(CCCCCN1C(=O)C2C3C=CC(C3)C2C1=O)Nc1ccc2ncccc2c1 (stereo not drawn)	none (no result: CRFR2-BP ag, CendR NRP1 mod, CRFBP-R2 block)
Cc1noc(C)c1CSCc1ccc(Cl)cc1	CRFBP-R2 block 76
COc1ccc([N+](=O)[O-])cc1NCc1ccccc1C	none
C#CCN1CC(N(C)CCOC(=O)c2cc(C)cc(C)c2)CS1(=O)=O (stereo not drawn)	none (no result: CRFR2-BP ag, CendR NRP1 mod, CRFBP-R2 block)
COc1cc(/C=C(\C#N)C(=O)c2ccc(O)c(O)c2)cc(I)c1O	CRFR2-BP ag 188
COC(=O)n1c(=O)oc2ccccc21	CendR NRP1 mod 26.4
COc1cc(NC(=O)c2cccs2)c(OC)cc1NC(=O)CCC(=O)Nc1ccc2ncccc2c1	KLK7 zymogen act 67.6
CCN1C(=O)N(CC)C(O)(c2ccccc2)C1(O)c1ccccc1 (stereo not drawn)	CendR NRP1 mod 30
COc1ccc2[nH]c3c(c2c1)CCN[C@]31C(=O)N(Cc2cn(Cc3ccccc3)nn2)c2ccccc21	none (no result: CRFR2-BP ag, CendR NRP1 mod, CRFBP-R2 block)
CN1C(=O)c2oc3ccccc3c(=O)c2C1c1ccccn1 (stereo not drawn)	CendR NRP1 mod 33
N#CCC[C@@H]1CC[C@]2(CCCN(C(=O)c3ccco3)C2)O1	none (no result: CRFR2-BP ag, CendR NRP1 mod, CRFBP-R2 block)
Cc1ccccc1CNC(=O)C1C2C=CC3(CN(Cc4ccccc4)C(=O)C13)O2 (stereo not drawn)	none (no result: CRFR2-BP ag, CendR NRP1 mod, CRFBP-R2 block)
COc1cc(/C=N/Nc2nc3ccccc3s2)cc([N+](=O)[O-])c1O	none
CC1(OC(=O)c2cccs2)C(=O)C=C2C=C3CCCN3C=C2C1=O (stereo not drawn)	CendR NRP1 mod 41.0 (no result: Tn7 DDE FP, Tn6 DDE FP, KLK7 zymogen act)
CCOc1ccccc1NC(=O)CCc1nnc2ccc(N3CCC4(CC3)OCCO4)nn12	none
Fc1ccc(-c2ccnc3nc(N4CCOCC4)nn23)cc1	KLK7 zymogen act 22
Cc1ccc(C)c(CSc2nnc(-c3cccs3)n2Cc2ccco2)c1	CRFBP-R2 block 50
COC(=O)C1=C(NC(=O)c2cccc(OC)c2)CCS1	CRFBP-R2 block 67.2 (no result: Tn7 DDE FP, Tn6 DDE FP, KLK7 zymogen act)
Cc1ccc(-c2nnc(SCC(=O)Nc3ccc4c(c3)OCCO4)n2-c2ccc(Cl)cc2)cc1	none (no result: CRFR2-BP ag, CendR NRP1 mod, CRFBP-R2 block)
O=S(=O)(N[C@@H]1CCCC[C@@H]1N1CCOCC1)c1ccc(Cl)cc1	none (no result: CRFR2-BP ag, CendR NRP1 mod, KLK7 zymogen act, CRFBP-R2 block)
CC1(c2ccccc2Cl)NC(=O)N(CC(=O)N2CCc3ccccc3C2)C1=O (stereo not drawn)	none
O=C(NC(Nc1nc2ccc([N+](=O)[O-])cc2s1)(C(F)(F)F)C(F)(F)F)c1ccccc1Cl	none
Cc1ccc(/C=C2/SC(=S)N(c3ccc(S(=O)(=O)Nc4nccs4)cc3)C2=O)cc1	CRFBP-R2 block 59
COc1ccc(Oc2coc3c(CN(C)C)c(O)ccc3c2=O)cc1	none
COC(=O)[C@H]1Cc2c([nH]c3ccccc23)[C@H](c2ccccc2)N1	none
CCCCNC(=O)C[C@H]1C[C@@]2(C(=O)OC)C(=C[C@H](C(C)C)O[C@@H]2C2CC2)N(Cc2ccc(Cl)cc2Cl)C1=O	none (no result: CRFR2-BP ag, CendR NRP1 mod, CRFBP-R2 block)
COC(=O)CN1C(=O)COc2ccc(S(=O)(=O)NCc3ccc(Cl)cc3)cc21	CRFBP-R2 block 99
CCOc1ccc2[nH]cc(C(=O)NCc3ccc(F)cc3)c(=O)c2c1	CendR NRP1 mod 39.0
CCOC(=O)Nc1cc(C(=O)OCC)c(C)nc1C	none
COc1ccc(OC)c(NC(=O)CCNS(=O)(=O)c2cccc3nonc23)c1	CendR NRP1 mod 28
COc1ccc(Cn2c(=O)[nH]c3cc(OC)c(OC)cc3c2=O)cc1	none
Cc1ccc(NC(=O)c2cc(N3C(=O)C4CCCCC4C3=O)ccc2N2CCOCC2)cc1 (stereo not drawn)	CendR NRP1 mod 25.0
Cc1cc(C)cc(N=Cc2[nH]c3ccc(Br)c(Cl)c3c2O)c1	CRFR2-BP ag 197.0
CC(C)N1CC2=C(OC(N)=C(C#N)C2c2cccnc2)/C(=C/c2cccnc2)C1 (stereo not drawn)	CendR NRP1 mod 26
CCC(C)(C)c1ccc(Oc2ccc(N)cc2)cc1	CendR NRP1 mod 44
CCc1cc2ccc(C)cc2nc1SCC(=O)Nc1cc(OC)c(OC)cc1C(=O)O	none
NS(=O)(=O)c1ccc(CCNC(=O)CNC(=O)c2ccc(Br)o2)cc1	CendR NRP1 mod 19.3 (no result: Tn7 DDE FP, Tn6 DDE FP, KLK7 zymogen act)
COc1cccc(CNc2ccc([N+](=O)[O-])cc2C)c1	CRFBP-R2 block 58
CCOC(=O)CC[C@H]1CC[C@]2(CCCN(S(=O)(=O)C3CCCCC3)C2)O1	none (no result: CRFR2-BP ag, CendR NRP1 mod, CRFBP-R2 block)
COc1ccc(CNC(=O)O[C@H]2CC[C@@]34CCCN3C(=O)CCC[C@H]4C2)cc1	none (no result: CRFR2-BP ag, CendR NRP1 mod, KLK7 zymogen act, CRFBP-R2 block)
COc1ccc(S(=O)(=O)N2CCOC2CNC(=O)C(=O)NCc2ccc3c(c2)OCO3)cc1 (stereo not drawn)	CendR NRP1 mod 23
COc1cnn(Cc2ccccc2)c(=O)c1SCc1ccccc1	none
C=CCn1c(-c2ccc(OC)cc2)nc2ccccc21	CRFR2-BP ag 154
CCC(C)NS(=O)(=O)c1ccc(OCC(=O)NCc2ccccn2)cc1 (stereo not drawn)	CRFBP-R2 block 51
Cc1cccnc1NC(=O)c1ccco1	CendR NRP1 mod 22
COc1ccc(CN(CCN2CCOCC2)C(=O)c2ccc(F)cc2Cl)cc1OC	none (no result: CRFR2-BP ag, CendR NRP1 mod, CRFBP-R2 block)
COc1ccc2c(c1)CCCN2C(=O)C1CCCN(S(=O)(=O)c2ccc(Cl)s2)C1 (stereo not drawn)	none (no result: CRFR2-BP ag, CendR NRP1 mod, CRFBP-R2 block)
COc1ccccc1N1CCN(CC(=O)c2c[nH]c3ccccc23)CC1	none
O=C(Nc1ccc(-c2nnc3n2CCCCC3)cc1)c1ccco1	CendR NRP1 mod 34
Cc1nnc(SCC(=O)Nc2cccc(S(N)(=O)=O)c2)n1-c1ccccc1	none
COC(=O)C(NC(=O)c1ccccc1C)(Nc1ncc(S(=O)(=O)c2ccc([N+](=O)[O-])cc2)s1)C(F)(F)F (stereo not drawn)	none
CCN(CC)CCN1C(=O)c2cccc3cc(N)cc(c23)C1=O	none

Assay outcomes deposited in PubChem BioAssay by several laboratories.
